High-throughput results deposited in PubChem BioAssay by The Scripps Research Institute Molecular Screening Center.
DAGLB inh – blocks human DAGLB lipase activity; 0.059% of 340,000 active; AID 504411; Q8NCG7; HEK293T DAGLB membrane lysate, EnzChek fluorogenic substrate; inhibition, % at 5.17 µM; in the data active = inhibition above about 34%
rCAG binder-1 – r(CAG) repeat RNA binding. inhibition, % at 3 µM. TO-PRO-1 dye displacement fluorescence. 1.3% of 370,000 active;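 active = inhibition above the plate cutoff, the mean of all test compounds on that plate plus 3 SD, cut at about 35% in these data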;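 note: higher means more dye released from RNA so lower well fluorescence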
LEDGF integ inh – blocks HIV-1 LEDGF/p75-dependent DNA integration; 0.64% of 370,000 active; TR-FRET IN-LEDGF/p75 DNA integration, Eu/Cy5; inhibition, % at 3.7 µM;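 active = inhibition above the screen-wide mean plus 3 SD, cut at about 13% in these data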;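 note: signal is the Cy5 over europium emission ratio at 671 and 618 nm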
mABHD4 FP – inhibits mouse alpha/beta hydrolase domain 4; inhibition, % at 8.92 µM; Q8VD66; 0.54% of 370,000 active; purified mABHD4, FP-Rh probe fluorescence polarization;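 active = inhibition exceeding the mean over every tested compound plus 3 SD, cut at about 30% in these data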
Target sequence (Q8VD66 whole entry, looked up, the tested form may be a part): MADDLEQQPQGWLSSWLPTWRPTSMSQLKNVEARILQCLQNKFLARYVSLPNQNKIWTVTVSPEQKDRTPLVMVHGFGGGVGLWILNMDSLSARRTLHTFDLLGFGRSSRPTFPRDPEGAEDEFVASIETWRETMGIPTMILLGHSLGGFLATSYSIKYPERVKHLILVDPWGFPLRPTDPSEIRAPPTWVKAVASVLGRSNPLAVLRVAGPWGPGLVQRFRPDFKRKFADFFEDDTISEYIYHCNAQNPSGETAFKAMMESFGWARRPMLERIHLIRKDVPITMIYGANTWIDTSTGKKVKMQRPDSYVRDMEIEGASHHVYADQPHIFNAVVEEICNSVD
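Test system: mABHD4 protein | Buffer or medium: HEPES pH 7.0 buffer, 150 mM NaCl, 0.01% Pluronic F-127 | Probe or stimulus: FP-Rh fluorescent activity-based probe, added after compound pre-incubation | Timing: Pre-incubation 45 min, probe exposure 60 min, at 25 °C | Technique: Fluorescence polarization, excitation 525 nm, emission 598 nm, BODIPY TMR filters | Repeats: Single well per compound (singlicate)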
PRMT1 FP inh – inhibitors of human PRMT1; Q99873; recombinant PRMT1, activity-based probe fluorescence polarization; inhibition, % at 2.79 µM; 1.3% of 370,000 active; AID 652257;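 active = inhibition above about 21% made by adding two undisclosed values, limit read from the data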
Target sequence (Q99873 whole entry, looked up): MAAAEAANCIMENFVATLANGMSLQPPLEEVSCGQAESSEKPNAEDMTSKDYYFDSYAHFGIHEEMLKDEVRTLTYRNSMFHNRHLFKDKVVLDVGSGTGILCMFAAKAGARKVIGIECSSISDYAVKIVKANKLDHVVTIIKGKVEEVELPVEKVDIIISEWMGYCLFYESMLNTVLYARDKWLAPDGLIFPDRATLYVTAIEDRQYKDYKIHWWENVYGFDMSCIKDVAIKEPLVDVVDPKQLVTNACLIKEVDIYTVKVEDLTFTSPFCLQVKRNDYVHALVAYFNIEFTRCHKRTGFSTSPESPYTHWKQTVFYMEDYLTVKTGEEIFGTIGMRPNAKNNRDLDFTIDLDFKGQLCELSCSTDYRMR
HTRA1 inh – inhibitors of human serine peptidase HTRA1. Q92743. recombinant HTRA1, FP-rhodamine activity-based probe, fluorescence polarization. inhibition, % at 5.96 µM. 0.5% of 340,000 active. AID 504803; in the data active = inhibition above about 36%
rCAG bind conf – r(CAG) RNA repeat binding, confirmation; shares compounds with rCAG binder-1; TO-PRO-1 dye displacement fluorescence; inhibition, % at 3 µM; 70% of 4,300 active;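 active = inhibition above a per-plate cutoff, the mean inhibition of sample wells plus 3 SD, cut at about 35% in these data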;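 note: loss of TO-PRO-1 fluorescence as compound displaces dye from 1x1 AA loop RNA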
dCAG dye counter – DNA CAG dye complex inhibition counter-screen. shares compounds with rCAG binder-1. d(CAG) DNA oligo TO-PRO-1 dye displacement, fluorescence. inhibition, % at 3 µM. 94% of 4,300 active;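 active = inhibition above its plate's cutoff, the mean test-well inhibition plus 3 SD, cut at about 4.8% in these data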;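 note: hits displace the dye from DNA and so lower well fluorescence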
dCAG dye DR – counter-screen for rCAG binders: inhibitors of DNA CAG TO-PRO-1 complex; 20% of 250 active; DNA CAG/GTC duplex TO-PRO-1 dye displacement fluorescence; shares compounds with rCAG binder-1; AID 686960; IC50, µM; in the data active = IC50 below about 10 µM
dCAG TOPRO ctr – DNA CAG dye complex inhibition, late stage dose response; shares compounds with rCAG binder-1; d(CAG) DNA duplex TO-PRO-1 dye displacement, fluorescence; IC50, µM; 80% of 30 active
rCAG binder-2 – r(CAG) repeat RNA binding, TO-PRO-1 displacement; AID 720651; 100% of 30 active; IC50, µM; shares compounds with rCAG binder-1; r(CAG) RNA TO-PRO-1 dye displacement, fluorescence
Hits are given with their value; i = inactive; nt = no result given. The list is not random: actives were taken first. Their share in the collection is about 3.2%. Unless noted, the rule behind the calls is not given here.

SMILES | DAGLB inh | rCAG binder-1 | LEDGF integ inh | mABHD4 FP | PRMT1 FP inh | HTRA1 inh | rCAG bind conf | dCAG dye counter | others
COC1CCCCC1Nc1ccc(C)c(C)c1 (stereo unspecified) | i | i | i | i | i | i | nt | nt
CCCCN(Cc1ccccc1)S(=O)(=O)c1ccc2[nH]c(=O)oc2c1 | i | 39 | i | i | i | i | i | 8.0
O=[N+]([O-])c1cc(C(F)(F)F)cc([N+](=O)[O-])c1NCc1cccnc1 | i | i | i | i | i | i | nt | nt
Clc1cccc(Cc2c(C3CCCCC3)nc3ccc(Br)cn23)c1 | nt | 36 | i | i | i | nt | i | i
COc1ccc(S(=O)(=O)N2CCN(C)CC2)cc1C(=O)N1CCCCC1 | i | i | i | i | i | i | nt | nt
O=C(N/N=C/c1ccc([N+](=O)[O-])o1)c1ccccc1NS(=O)(=O)c1cccs1 | i | 45 | i | i | i | i | 41 | 15
Cc1cccc(C(=O)Oc2coc(CSc3nnc(NC(=O)C4CC4)s3)cc2=O)c1 | i | i | i | i | i | i | nt | nt
Cc1cc(N2C(=O)C(O)=C(C(=O)c3ccco3)C2c2cccc(O)c2)no1 (stereo unspecified) | i | i | i | i | i | i | nt | nt
Cc1ccc(S(=O)(=O)Nc2cc(C(=O)O)ccc2N2CCC(C)CC2)cc1C | nt | 42 | i | i | i | nt | 41 | 11
O=C(OCCO)c1c(-c2ccccc2)oc2c1C(OCCO)CCC2 (stereo unspecified) | nt | i | i | i | i | nt | nt | nt
Cc1onc(-c2c(F)cccc2Cl)c1-c1nnc(-c2cccc3ccccc23)o1 | nt | i | i | i | i | nt | nt | nt
O=C(Nc1cccc(-c2nc3ccccc3c(=O)o2)c1)c1ccccc1 | i | 36 | i | i | i | i | i | i
CC1(C(=O)NS(=O)(=O)Cc2cccc(Cl)c2)CCN1C(=O)C1(c2ccc(Cl)cc2)CC1 (stereo unspecified) | nt | 54.4 | i | i | i | nt | 44.7 | 11.5
COC(=O)c1sc(-c2ccc(C(C)(C)C)cc2)cc1NC(=O)COCC(=O)O | nt | 63.8 | i | i | i | nt | 73.0 | 31.2 | dCAG dye DR=9.06
CC1=NN(c2ccccc2)C(=O)/C1=C\c1sccc1C | i | i | i | i | i | i | nt | nt
O=C1CC(c2ccccc2)Oc2cc(O)cc(O)c21 (stereo unspecified) | i | i | i | i | i | i | nt | nt
COC(=O)c1ccc(N2CCCCC2)c(NS(=O)(=O)c2ccc(C)cc2)c1 | i | i | i | i | i | i | nt | nt
Cc1ccc2cc(C(c3nnnn3C(C)(C)C)N3CCCCCC3)c(=O)[nH]c2c1 (stereo unspecified) | i | nt | nt | nt | nt | i | nt | nt
COC(=O)[C@H](CCSC)NC(=O)NCCC1=CCCCC1 | i | i | i | i | i | i | nt | nt
O=C(O)c1ccccc1NS(=O)(=O)c1ccc2ccccc2c1 | i | 39 | i | i | i | i | i | 6.1
N#Cc1ccc(C2=NC(C(F)(F)F)(C(F)(F)F)c3c(n(Cc4ccco4)c(=O)[nH]c3=O)N2)cc1 | i | 36 | i | i | i | i | 37 | 7.1 | dCAG dye DR=i;dCAG TOPRO ctr=i;rCAG binder-2=3.6
O=C(Nc1cccc(S(=O)(=O)N2CCCCC2)c1)c1ccccc1NS(=O)(=O)c1ccc(F)cc1 | i | 61 | i | i | i | i | 76 | 36
COc1cc(-c2cc(-c3ccccc3)nc(SCC(=O)O)c2C#N)cc(OC)c1OC | i | 41 | i | i | i | i | 50 | 17
COC(=O)c1ccc(C(=O)N(Cc2ccccc2)c2ccccc2)cc1 | i | i | i | i | i | i | nt | nt
Cc1csc(SCC(=O)NC(=O)NC(C)C)n1 | i | i | i | i | i | i | nt | nt
SMILES | DAGLB inh | rCAG binder-1 | LEDGF integ inh | mABHD4 FP | PRMT1 FP inh | HTRA1 inh | rCAG bind conf | dCAG dye counter | others
O=c1oc(-c2ccccc2NS(=O)(=O)c2ccc3ccccc3c2)nc2ccccc12 | i | 66 | i | i | i | i | 37 | 12
Cc1ccc2nc(N3C(=O)C(O)=C(C(=O)c4ccco4)C3c3ccc(C)o3)sc2c1 (stereo unspecified) | i | 49 | i | i | i | i | 72 | 33 | dCAG dye DR=3.8;dCAG TOPRO ctr=2;rCAG binder-2=0.92
Cc1sc2nc(CSCC(=O)Nc3ccc(C(F)(F)F)cc3)[nH]c(=O)c2c1C | i | i | i | i | i | i | nt | nt
O=C(CCc1ccccc1)Nc1cc2c3c(c1)CCC(=O)N3CCC2 | i | 42 | i | i | i | i | i | i
O=C(COc1ncnc2c(Cl)cc(Cl)cc12)Nc1cc([N+](=O)[O-])ccc1Cl | i | 68 | i | i | i | i | i | 9.4
CCCc1nnc(SCC(=O)Nc2ccc(OCC)cc2)n1N | i | i | i | i | i | i | nt | nt
Cc1ccnc(NC(=O)c2ccc3c(c2)C(=O)N(CCC(C)C)C3=O)c1 | i | i | i | i | i | i | nt | nt
CC1(C)OC(=O)C(=CNc2cccc(O)c2)C(=O)O1 | i | i | i | i | i | i | nt | nt
COc1cccc2cc(C(=O)NCc3ccccc3Br)c(=O)oc12 | i | i | i | i | i | i | nt | nt
CCOc1cccc(/C=C2\NC(=S)N(c3ccccc3)C2=O)c1O | i | 38 | i | i | i | i | i | 6.2
O=C(CN1C(=O)S/C(=C/C=C/c2ccccc2)C1=O)Nc1ccc(C(=O)O)cc1 | i | 65 | i | i | i | i | 45 | 15
COC(=O)c1scc(C#N)c1N/N=C(\C#N)S(=O)(=O)c1ccc(Cl)cc1 | nt | 41 | i | i | i | nt | 66 | 21
CC1=Nc2ccccc2/C1=C\c1sc(Nc2ccc(C)cc2)nc1O | i | i | i | i | i | i | nt | nt
CC(C)c1ccc(CC(=O)N2CCC2(C)C(=O)NS(=O)(=O)c2ccc(F)cc2F)cc1 (stereo unspecified) | nt | i | i | i | i | nt | nt | nt
